The results in this text go back to ChEMBL document CHEMBL2390926, “Identification of novel FLT3 kinase inhibitors” (Eur J Med Chem, 2013).

Activity calls are given as the source filed them. No cut-off for these calls is given here.

For experiment [1], the target named is T1, Non-receptor tyrosine-protein kinase TNK1 (Homo sapiens) (UniProt Q13470).
T1 sequence (whole entry): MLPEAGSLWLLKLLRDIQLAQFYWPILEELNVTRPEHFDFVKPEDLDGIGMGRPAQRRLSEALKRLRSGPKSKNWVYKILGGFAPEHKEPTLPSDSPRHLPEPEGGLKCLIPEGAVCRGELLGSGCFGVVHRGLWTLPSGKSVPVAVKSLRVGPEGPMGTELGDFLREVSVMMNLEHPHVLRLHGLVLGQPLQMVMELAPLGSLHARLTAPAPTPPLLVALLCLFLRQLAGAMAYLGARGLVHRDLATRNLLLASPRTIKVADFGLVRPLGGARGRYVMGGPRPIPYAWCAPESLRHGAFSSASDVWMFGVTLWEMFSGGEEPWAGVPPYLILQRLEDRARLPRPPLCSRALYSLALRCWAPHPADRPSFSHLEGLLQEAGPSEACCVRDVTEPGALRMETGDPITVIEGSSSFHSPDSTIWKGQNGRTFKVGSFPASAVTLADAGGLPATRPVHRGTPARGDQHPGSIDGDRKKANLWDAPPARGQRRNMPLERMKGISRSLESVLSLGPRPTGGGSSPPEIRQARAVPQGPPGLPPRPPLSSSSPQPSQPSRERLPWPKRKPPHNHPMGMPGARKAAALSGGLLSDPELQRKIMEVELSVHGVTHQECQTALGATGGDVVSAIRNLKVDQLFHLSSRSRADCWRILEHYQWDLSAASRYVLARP
Put plainly: Inhibition of TNK1 (unknown origin) transfected in mouse Ba/F3 cells at 1 uM after 24 hrs. The class given is cell-based. To be noted: BaF3.

In experiment [2] the target is Leukocyte tyrosine kinase receptor (Homo sapiens) (UniProt P29376). Put plainly: Inhibition of LTK (unknown origin) transfected in mouse Ba/F3 cells at 1 uM after 24 hrs. The class given is cell-based. To be noted: BaF3. The essentials: (§1)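 Kinase specificity panel: each Ba/F3 line transformed with one of 24 tyrosine kinases depends on that kinase to grow. Cells were given compound at 1 or 5 µM for 24 h, with DMSO as comparator. Percentage growth was read by ATP-lite luminescence and reported as mean ± SEM.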

Experiment [3] concerns the target Tyrosine-protein kinase ABL2 (Homo sapiens) (UniProt P42684). Put plainly: Inhibition of ABL2 (unknown origin) transfected in mouse Ba/F3 cells at 1 uM after 24 hrs. It counts as cell-based. To be noted: BaF3. An outline of the steps: as §1
Experiment [4] addresses T2, Receptor-type tyrosine-protein kinase FLT3 (Mus musculus) (UniProt Q00342).
T2 sequence (whole entry): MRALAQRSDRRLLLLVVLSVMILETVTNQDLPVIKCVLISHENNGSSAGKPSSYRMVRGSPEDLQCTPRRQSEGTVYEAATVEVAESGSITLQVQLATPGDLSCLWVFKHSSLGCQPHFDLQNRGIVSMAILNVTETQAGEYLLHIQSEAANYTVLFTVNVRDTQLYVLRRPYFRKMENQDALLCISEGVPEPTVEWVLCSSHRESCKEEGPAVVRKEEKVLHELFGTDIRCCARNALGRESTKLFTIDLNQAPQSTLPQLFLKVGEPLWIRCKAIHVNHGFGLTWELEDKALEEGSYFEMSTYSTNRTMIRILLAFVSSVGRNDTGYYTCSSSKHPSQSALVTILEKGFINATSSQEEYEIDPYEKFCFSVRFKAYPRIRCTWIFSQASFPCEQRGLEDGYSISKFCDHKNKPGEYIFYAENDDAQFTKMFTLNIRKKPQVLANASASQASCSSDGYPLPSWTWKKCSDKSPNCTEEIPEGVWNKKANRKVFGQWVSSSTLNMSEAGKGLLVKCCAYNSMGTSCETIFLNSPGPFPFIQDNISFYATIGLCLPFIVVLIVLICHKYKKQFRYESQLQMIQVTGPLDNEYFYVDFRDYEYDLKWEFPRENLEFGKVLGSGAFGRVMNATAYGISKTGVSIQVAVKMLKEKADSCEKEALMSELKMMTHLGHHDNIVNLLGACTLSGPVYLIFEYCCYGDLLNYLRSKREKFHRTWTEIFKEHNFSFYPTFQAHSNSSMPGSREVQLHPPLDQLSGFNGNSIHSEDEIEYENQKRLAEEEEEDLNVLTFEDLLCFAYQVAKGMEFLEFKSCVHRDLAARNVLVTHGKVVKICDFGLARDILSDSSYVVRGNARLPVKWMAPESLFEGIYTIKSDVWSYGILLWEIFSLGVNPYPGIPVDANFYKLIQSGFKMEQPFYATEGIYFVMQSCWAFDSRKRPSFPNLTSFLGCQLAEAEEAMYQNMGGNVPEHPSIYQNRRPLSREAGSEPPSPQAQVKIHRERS
Put plainly: Inhibition of FLT3 phosphorylation in mouse Ba/F3 cells transfected with FLT3-ITD cells at 500 nM after 90 mins by Western blot analysis. To be noted: BaF3. It counts as cell-based. The essentials:
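Ba/F3-FLT3-ITD cells were treated for 90 min with increasing doses. They were lysed in buffer with 1 mM NaVO4 and protease inhibitors, then reduced and run on Bis-Tris 4–12% gels for Western blot. Phospho-FLT3 and phospho-STAT5 were detected, with total FLT3 and STAT5 as loading controls.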
On the technique in general: Immunoblotting shows a protein as a band on a membrane.

For experiment [5], the target named is Ephrin type-A receptor 7 (Homo sapiens) (UniProt Q15375). Put plainly: Inhibition of EPHA7 (unknown origin) transfected in mouse Ba/F3 cells at 1 uM after 24 hrs. To be noted: BaF3. The class given is cell-based. The essentials: as §1
A further experiment deals with MV4-11. Put plainly: Cytotoxicity against human MV4-11 cells after 72 hrs by plate reader analysis. To be noted: MV4-11, 72 h. It counts as functional, cell-based.
In a further experiment the test system is BaF3. Put plainly: Cytotoxicity against mouse BA/F3 cells transfected with FLT3-ITD at 1 uM after 24 hrs by plate reader analysis. The class given is functional, cell-based.
The target of experiment [6] is Tyrosine-protein kinase SYK (Homo sapiens) (UniProt P43405). Put plainly: Inhibition of SYK (unknown origin) transfected in mouse Ba/F3 cells at 1 uM after 24 hrs. To be noted: BaF3. The class given is cell-based.
Another experiment has as its system KG-1. Put plainly: Cytotoxicity against human KG1 cells after 72 hrs by plate reader analysis. It counts as functional, cell-based. To be noted: KG-1, 72 h.
For experiment [7], the target named is Tyrosine-protein kinase receptor UFO (Homo sapiens) (UniProt P30530). Put plainly: Inhibition of AXL (unknown origin) transfected in mouse Ba/F3 cells at 1 uM after 24 hrs. It counts as cell-based. To be noted: BaF3. The essentials:
as §1

Experiment [8] concerns the target Tyrosine-protein kinase Yes (Homo sapiens) (UniProt P07947). Put plainly: Inhibition of YES (unknown origin) transfected in mouse Ba/F3 cells at 1 uM after 24 hrs. It counts as cell-based. To be noted: BaF3.
Experiment [9] addresses Tyrosine-protein kinase Fyn (Homo sapiens) (UniProt P06241). Put plainly: Inhibition of FYN (unknown origin) transfected in mouse Ba/F3 cells at 1 uM after 24 hrs. The class given is cell-based. To be noted: BaF3. The essentials:
as §1

Experiment [10] addresses NT-3 growth factor receptor (Homo sapiens) (UniProt Q16288). Put plainly: Inhibition of NTRK3 (unknown origin) transfected in mouse Ba/F3 cells at 1 uM after 24 hrs. The class given is cell-based. To be noted: BaF3.
Experiment [11] concerns the target Ephrin type-A receptor 2 (Homo sapiens) (UniProt P29317). Put plainly: Inhibition of EPHA2 (unknown origin) transfected in mouse Ba/F3 cells at 1 uM after 24 hrs. It counts as cell-based. To be noted: BaF3. An outline of the steps:
as §1

Tyrosine-protein kinase Yes (Homo sapiens), sequence (P07947 2-543 limits assumed): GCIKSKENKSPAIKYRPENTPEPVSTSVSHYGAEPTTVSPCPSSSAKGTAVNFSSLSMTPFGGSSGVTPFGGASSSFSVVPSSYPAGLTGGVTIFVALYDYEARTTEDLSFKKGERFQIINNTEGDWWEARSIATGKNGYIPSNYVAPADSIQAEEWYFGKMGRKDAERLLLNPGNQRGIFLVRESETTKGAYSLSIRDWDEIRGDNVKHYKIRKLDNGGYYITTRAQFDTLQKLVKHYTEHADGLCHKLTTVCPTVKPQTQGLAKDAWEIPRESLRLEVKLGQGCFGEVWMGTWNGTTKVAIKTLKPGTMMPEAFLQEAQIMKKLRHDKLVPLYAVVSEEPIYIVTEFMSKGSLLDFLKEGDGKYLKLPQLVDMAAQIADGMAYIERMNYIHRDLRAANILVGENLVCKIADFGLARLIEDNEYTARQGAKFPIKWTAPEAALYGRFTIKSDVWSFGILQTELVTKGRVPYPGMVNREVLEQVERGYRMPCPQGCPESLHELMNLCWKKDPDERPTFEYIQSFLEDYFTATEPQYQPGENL
Tyrosine-protein kinase Fyn (Homo sapiens), sequence (P06241 2-537 limits assumed): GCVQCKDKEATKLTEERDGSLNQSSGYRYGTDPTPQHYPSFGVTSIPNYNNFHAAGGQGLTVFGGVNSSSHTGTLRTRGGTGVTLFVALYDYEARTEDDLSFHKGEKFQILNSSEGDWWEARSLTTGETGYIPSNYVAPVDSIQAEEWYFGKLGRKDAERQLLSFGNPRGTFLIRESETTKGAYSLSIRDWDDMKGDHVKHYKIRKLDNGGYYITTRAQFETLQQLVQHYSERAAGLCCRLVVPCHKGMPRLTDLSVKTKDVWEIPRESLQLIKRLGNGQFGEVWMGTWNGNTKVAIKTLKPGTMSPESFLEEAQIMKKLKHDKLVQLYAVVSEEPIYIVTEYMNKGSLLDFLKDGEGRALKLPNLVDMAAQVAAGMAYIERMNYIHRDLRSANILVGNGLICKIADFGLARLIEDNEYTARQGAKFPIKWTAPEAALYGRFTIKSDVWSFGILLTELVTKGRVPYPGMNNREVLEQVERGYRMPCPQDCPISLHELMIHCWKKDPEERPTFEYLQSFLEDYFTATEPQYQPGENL
Ephrin type-A receptor 7 (Homo sapiens), sequence (Q15375 28-998 limits assumed): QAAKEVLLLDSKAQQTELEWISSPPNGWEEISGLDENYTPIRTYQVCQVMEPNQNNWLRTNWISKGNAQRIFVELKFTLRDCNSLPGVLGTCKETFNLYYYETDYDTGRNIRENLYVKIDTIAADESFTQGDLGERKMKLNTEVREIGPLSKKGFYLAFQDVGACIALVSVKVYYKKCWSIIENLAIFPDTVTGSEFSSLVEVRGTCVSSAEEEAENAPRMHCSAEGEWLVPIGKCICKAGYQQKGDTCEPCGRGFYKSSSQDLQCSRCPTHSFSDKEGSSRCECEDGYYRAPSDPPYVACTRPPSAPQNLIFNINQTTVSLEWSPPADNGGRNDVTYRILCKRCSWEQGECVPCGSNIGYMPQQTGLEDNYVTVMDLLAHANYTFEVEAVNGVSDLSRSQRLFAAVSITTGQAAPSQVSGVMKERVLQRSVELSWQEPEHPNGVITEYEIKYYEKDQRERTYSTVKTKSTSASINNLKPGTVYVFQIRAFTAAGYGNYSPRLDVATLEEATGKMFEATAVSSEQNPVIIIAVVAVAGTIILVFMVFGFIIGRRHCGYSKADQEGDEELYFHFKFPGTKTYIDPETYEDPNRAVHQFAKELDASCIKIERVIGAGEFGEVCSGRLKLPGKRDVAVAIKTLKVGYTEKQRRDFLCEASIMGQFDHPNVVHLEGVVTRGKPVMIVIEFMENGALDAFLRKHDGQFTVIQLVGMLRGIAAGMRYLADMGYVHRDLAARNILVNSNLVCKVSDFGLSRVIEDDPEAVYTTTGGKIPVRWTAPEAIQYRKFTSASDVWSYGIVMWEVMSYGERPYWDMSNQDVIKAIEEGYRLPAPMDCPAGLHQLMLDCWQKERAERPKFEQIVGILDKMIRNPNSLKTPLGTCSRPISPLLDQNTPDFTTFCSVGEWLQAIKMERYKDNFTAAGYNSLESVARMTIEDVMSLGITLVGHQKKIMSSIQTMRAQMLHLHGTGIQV
Ephrin type-A receptor 2 (Homo sapiens), sequence (P29317 whole entry): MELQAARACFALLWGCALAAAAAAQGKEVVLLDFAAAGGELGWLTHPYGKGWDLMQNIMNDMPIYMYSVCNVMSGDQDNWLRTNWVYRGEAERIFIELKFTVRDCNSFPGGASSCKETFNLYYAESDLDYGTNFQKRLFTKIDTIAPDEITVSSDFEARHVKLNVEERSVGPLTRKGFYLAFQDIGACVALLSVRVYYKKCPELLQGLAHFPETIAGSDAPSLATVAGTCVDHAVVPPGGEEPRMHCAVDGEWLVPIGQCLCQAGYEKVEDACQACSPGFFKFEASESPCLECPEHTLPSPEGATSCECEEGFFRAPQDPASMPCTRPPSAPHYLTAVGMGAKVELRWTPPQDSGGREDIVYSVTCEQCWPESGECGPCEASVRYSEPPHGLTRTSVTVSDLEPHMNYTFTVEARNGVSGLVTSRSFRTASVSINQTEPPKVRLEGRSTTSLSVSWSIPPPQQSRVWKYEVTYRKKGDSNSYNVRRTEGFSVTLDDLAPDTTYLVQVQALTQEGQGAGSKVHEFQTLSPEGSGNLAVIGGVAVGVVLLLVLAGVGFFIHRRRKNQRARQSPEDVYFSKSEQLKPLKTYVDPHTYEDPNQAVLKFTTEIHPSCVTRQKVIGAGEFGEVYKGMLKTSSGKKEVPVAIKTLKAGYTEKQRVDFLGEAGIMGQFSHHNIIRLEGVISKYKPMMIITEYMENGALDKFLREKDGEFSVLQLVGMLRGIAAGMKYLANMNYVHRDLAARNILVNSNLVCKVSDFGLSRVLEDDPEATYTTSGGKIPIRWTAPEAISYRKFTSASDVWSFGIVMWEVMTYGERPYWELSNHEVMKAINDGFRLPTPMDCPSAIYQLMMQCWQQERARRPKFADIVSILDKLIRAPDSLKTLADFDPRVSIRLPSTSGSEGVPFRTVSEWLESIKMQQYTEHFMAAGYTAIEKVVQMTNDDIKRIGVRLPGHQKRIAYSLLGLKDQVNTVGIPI
NT-3 growth factor receptor (Homo sapiens), sequence (Q16288 32-839 limits assumed): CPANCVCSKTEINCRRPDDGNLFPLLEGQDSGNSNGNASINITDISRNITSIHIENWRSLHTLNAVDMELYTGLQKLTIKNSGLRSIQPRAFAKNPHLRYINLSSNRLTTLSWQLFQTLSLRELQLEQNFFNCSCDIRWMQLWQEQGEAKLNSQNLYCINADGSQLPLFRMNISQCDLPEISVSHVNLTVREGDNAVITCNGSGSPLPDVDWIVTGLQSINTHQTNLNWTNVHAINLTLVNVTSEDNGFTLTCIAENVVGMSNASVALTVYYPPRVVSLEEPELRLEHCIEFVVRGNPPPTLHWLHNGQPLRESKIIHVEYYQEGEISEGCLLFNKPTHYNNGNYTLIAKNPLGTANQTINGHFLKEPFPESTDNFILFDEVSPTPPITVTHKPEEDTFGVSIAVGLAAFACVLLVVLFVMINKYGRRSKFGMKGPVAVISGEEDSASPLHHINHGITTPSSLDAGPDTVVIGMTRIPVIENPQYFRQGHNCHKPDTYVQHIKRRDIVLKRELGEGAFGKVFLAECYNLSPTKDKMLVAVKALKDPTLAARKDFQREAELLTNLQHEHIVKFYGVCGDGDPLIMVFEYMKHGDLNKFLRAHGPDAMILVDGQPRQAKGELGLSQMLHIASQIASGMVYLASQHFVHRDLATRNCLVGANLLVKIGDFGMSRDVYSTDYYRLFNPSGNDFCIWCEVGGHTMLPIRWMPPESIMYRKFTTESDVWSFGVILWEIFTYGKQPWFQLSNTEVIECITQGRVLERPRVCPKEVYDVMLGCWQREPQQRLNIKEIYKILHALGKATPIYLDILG
Leukocyte tyrosine kinase receptor (Homo sapiens), sequence (P29376 whole entry): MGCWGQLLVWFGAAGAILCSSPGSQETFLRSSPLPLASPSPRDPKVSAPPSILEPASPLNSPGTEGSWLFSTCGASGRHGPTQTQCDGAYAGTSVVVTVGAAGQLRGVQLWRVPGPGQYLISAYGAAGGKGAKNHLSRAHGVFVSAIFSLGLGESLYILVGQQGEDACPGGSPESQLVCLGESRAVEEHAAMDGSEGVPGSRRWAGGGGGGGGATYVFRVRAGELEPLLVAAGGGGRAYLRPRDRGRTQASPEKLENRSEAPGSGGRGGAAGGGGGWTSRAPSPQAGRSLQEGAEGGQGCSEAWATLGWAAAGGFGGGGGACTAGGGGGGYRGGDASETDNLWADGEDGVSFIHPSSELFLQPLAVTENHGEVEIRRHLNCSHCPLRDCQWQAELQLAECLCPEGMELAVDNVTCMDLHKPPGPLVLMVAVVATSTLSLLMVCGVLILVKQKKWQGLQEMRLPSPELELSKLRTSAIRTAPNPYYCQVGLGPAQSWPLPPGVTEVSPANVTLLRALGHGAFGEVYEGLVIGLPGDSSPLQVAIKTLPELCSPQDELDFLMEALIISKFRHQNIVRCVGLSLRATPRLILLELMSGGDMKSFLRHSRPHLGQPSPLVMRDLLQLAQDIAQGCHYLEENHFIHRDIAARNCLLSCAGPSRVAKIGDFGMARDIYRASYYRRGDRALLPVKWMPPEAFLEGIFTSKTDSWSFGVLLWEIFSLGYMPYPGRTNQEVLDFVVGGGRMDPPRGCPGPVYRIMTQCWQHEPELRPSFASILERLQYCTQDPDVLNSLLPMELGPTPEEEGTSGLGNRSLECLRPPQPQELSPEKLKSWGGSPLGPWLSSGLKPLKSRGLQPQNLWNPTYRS

Broadly, the EC50 is the concentration that produces a half-maximal response. Consider `Cc1cccc(C(=O)Nc2cc(-c3ccc(F)cc3)n[nH]2)c1`, for which the inhibition result in experiment [1], in experiment [2], in experiment [3], in [5], in experiment [6] and in experiment [7] was “inactive” throughout. The inhibition result in experiment [8], in experiment [9], in [10] and in experiment [11] was “inactive” throughout. For the same compound, in experiment [4], the inhibition entry was “Active”. Besides, the EC50 was 1780 nM in the experiment on MV4-11 and 29 µM in the experiment on KG-1. Further, in the experiment with BaF3, the outcome was Active.
`COc1ccc(C(=O)Nc2cc(-c3ccccc3)[nH]n2)cc1`: the inhibition entry in experiment [1], in [2], in experiment [3], in experiment [5], in experiment [6] and in experiment [7] was “inactive” each time. For the same compound, the inhibition entry in [8], in experiment [9], in experiment [10] and in experiment [11] was “inactive” each time. The figures for the EC50 with MV4-11 and in the experiment on KG-1 were 142 nM and 15 µM, respectively. Also, the result in the experiment with BaF3 was Active.
As for `Cc1ccc(-c2cc(NC(=O)c3ccc(F)cc3)[nH]n2)cc1`, the inhibition entry in experiment [1], in experiment [2], in experiment [3], in [5], in experiment [6] and in experiment [7] was “inactive” in each case. In addition, the inhibition result in [8], in [9], in experiment [10] and in experiment [11] was “inactive” throughout. Also, the inhibition result in [4] is “Active”. Also, the EC50 in the experiment on MV4-11 was 2820 nM; with KG-1, 28 µM. Moreover, the outcome in the experiment with BaF3 was Active.
As for `Fc1ccc(-c2n[nH]cc2-c2ccncc2)cc1Cl`, in experiment [4], the inhibition result is “Active”. For the same compound, the EC50 was 2760 nM in the experiment on MV4-11 and 24 µM in the experiment with KG-1. For the same compound, in the experiment with BaF3, the result was Active.
On to `Cc1ccc(-n2cnc3cc(Nc4nnc(C)c5ccccc45)ccc32)cc1`, for which the inhibition entry in experiment [4] is “Active”. Also, the EC50 stood at 3410 nM in the experiment with MV4-11 and 20 µM with KG-1. For the same compound, the result in the experiment with BaF3 was Active.
